PGC1a acetyl up: raises PGC1a acetylation signal in U2OS cells | activation, % at 15.6 µM | 350,000 compounds, 0.21% hits | AID 651723 | U2OS PGC1a acetylation AlphaScreen, overnight;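 active means every replicate reaching activation of at least 50%, whatever the mean replicate activation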;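 further: hits raise the AlphaScreen acetylation signal above neutral controls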
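detection = AlphaScreen lysate read | assay system = U2OS cells expressing flag-PGC1a plus GCN5 | input = 7000 cells/well | dosing = one concentration | times = compound overnight at 37 °C, each detection step 1 h RT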
* hit, by the source's call. The list is a sample of the results.

SMILES | PGC1a acetyl up
CCCNC(=O)N(C)C[C@H]1Oc2cc(C#CCC(C)C)ccc2S(=O)(=O)N([C@@H](C)CO)C[C@H]1C | -51
COC(=O)[C@@]1(Cc2ccccc2CN=[N+]=[N-])N=C(c2ccc(OCCCO)cc2)O[C@H]1c1ccccc1 | 66*
COc1cccc(C(=O)N/N=C/C(Br)=C/c2ccccc2)c1 | 101*
O=C1C(Cl)=C(N2CCOCC2)C(=O)N1CCc1ccccc1 | -42
CC(C)(C)C(=O)Nc1sc2c(c1-c1nc3ccccc3[nH]1)CCCC2 | 65*
CC(=O)Nc1ccc(NS(=O)(=O)c2ccc(C)cc2)cc1[N+](=O)[O-] | 58*
Cc1ccccc1CS(=O)(=O)c1nnc([C@H](Cc2ccccc2)NC(=O)OC(C)(C)C)o1 | -55
CCOC(=O)C1=CC[C@@H](c2ccc([N+](=O)[O-])cc2)N(S(=O)(=O)c2ccc(C)cc2)[C@H]1c1ccccc1 | 57*
Cc1ccc(-c2nn(C)c(=O)c3ccccc23)cc1S(=O)(=O)NCCN(C)C | -42
O=C(Cc1ccccc1)N1CCN(c2ccc([N+](=O)[O-])cc2)CC1 | 118*
Cc1ccccc1OCC(=O)N/N=C/c1cc2ccccc2nc1Cl | 59*
CCOC(=O)CSc1nc2cc3c(cc2cc1C#N)OCCO3 | -40
Cc1cc(Nc2ccccc2)cc(=O)n1C | -59
COCCNC(=O)/C(C#N)=C/C=C/c1ccccc1[N+](=O)[O-] | 104*
COc1ccc(C#Cc2cnc3c(c2)C(=O)N([C@H](C)CO)C[C@H](C)[C@H](CN(C)S(=O)(=O)c2cccc(F)c2)O3)cc1OC | 123*
Cn1cnc(S(=O)(=O)N2C[C@@H](O)COC[C@H]3O[C@H](CC(=O)NCc4cc(F)cc(F)c4)CC[C@@H]32)c1 | -43
CN=C1c2cc3cc(OC)ccc3n2CCN1Cc1ccccc1 | 83*
COc1ccc(-c2cc(-c3ccccc3)c(C#N)c(S(C)=O)n2)cc1 (stereo not given) | -85
COc1cc(CN2CC3(CCN(S(=O)(=O)c4cccs4)CC3)c3c(n(C)c4cc(OC)ccc34)[C@H]2CO)cc(OC)c1 | 63*
COc1cccc(CN2C[C@@H]3N[C@H](C2)C3c2ccc(-c3ccccc3F)cc2)c1 (stereo not given in full) | 108*
N#CC1=C(N)Oc2n[nH]c(-c3ccccc3)c2C1c1ccncc1 (stereo not given) | 55*
O=C1C(Cl)=C(Nc2ccc3cn[nH]c3c2)C(=O)c2ccccc21 | -55
Cc1ccc2nsnc2c1NC(=O)c1ccc([N+](=O)[O-])o1 | -44
CN(Cc1ccccc1)C(=O)c1ccc2c(c1)NC(=O)C(N1CCOCC1)S2 (stereo not given) | -49
O=C(COc1ccccc1)N1CCN=C1SCc1ccccc1 | -43
SMILES | PGC1a acetyl up
Cc1ccc(C)c(N2CCN(C(=O)CCCOc3cc(=O)n(C)c4ccccc34)CC2)c1 | 128*
Nc1c(C(=O)Nc2ccccc2)sc2ncc([N+](=O)[O-])cc12 | 84*
S=C1NC2=C(CCCC2=C2SCCS2)C(c2ccccc2)N1 (stereo not given) | -41
N#C/C(=C\C=C\c1ccccc1[N+](=O)[O-])C(=O)NCc1ccccc1 | 128*
CN(C)CCCN(C(=O)c1cc2cc([N+](=O)[O-])ccc2s1)c1nc2cc3c(cc2s1)OCCO3 | -54
C[C@@H]1CN([C@@H](C)CO)C(=O)c2cccc(NC(=O)Nc3ccccc3)c2O[C@H]1CN(C)S(=O)(=O)c1cccs1 | -54
Cc1ccc(S(=O)(=O)NC2=NCCCCC2)cc1 | -46
CN(C)CC(O)c1ccc(C=Cc2ccc(Cl)cc2)cc1 (stereo not given) | -51
COc1cccc(C(=O)Nn2cnnc2)c1OC | -75
O=C(Nc1ccc(Cl)c(Cl)c1)N[C@@H]1CC[C@H](CCn2cc(C3CC3)nn2)O[C@H]1CO | -43
Cc1cc(C=O)c(C)n1-c1ccc(NC2CCCC2)c([N+](=O)[O-])c1 | -50
COc1ccc(-c2cc(C(=O)O)[nH]n2)cc1OC | -42
O=C(C[C@H]1C[C@@H]2c3cc(NS(=O)(=O)c4ccc(F)cc4)ccc3O[C@@H]2[C@@H](CO)O1)N1CCc2ccccc2C1 | -50
O=C(Nc1ccc(F)cc1)c1ccccc1 | -52
CC(=O)N(C1=C(N2CCOCC2)C(=O)c2ccccc2C1=O)c1ccc(C(=O)O)cc1 | -40
O=C(Cc1csc(N2CCOCC2)n1)N/N=C/c1cccc(O)c1 | -56
Cc1c(/C=N/Nc2nc3ccccc3[nH]2)c2ccccc2n1C | 121*
Cc1cc(C)c2nc(N3CCCC(C(=O)N4CCC(C(N)=O)CC4)C3)sc2c1 (stereo not given) | -40
O=C(Nc1cccc2[nH]ncc12)c1ccc(F)cc1 | -42
COc1cccc(CN2C[C@@H]3N[C@H](C2)C3c2ccc(-c3cccc(C#N)c3)cc2)c1 (stereo not given in full) | 79*
COc1ccc(N=C2SC(C(N)=O)CC(=O)N2Cc2ccc3c(c2)OCO3)cc1 (stereo not given) | -54
COC(=O)c1cccc2c1-c1ccccc1/C2=N/O | -75
O=C(CCl)N=c1sccn1Cc1ccccc1Cl | -52
O=C(c1ccco1)N1N=C(c2ccc(Cl)cc2)CC1(O)C(F)(F)F (stereo not given) | -42
O=C(N/N=C/c1ccc([N+](=O)[O-])o1)c1cc2ccccc2o1 | 329*
SMILES | PGC1a acetyl up
C[C@H](CO)N1C[C@H](C)[C@H](CN(C)C(=O)C2CCCCC2)Oc2cc(-c3ccccc3)ccc2S1(=O)=O | 63*
OC[C@H]1O[C@@H](n2cnc3c(NCc4ccco4)ncnc32)[C@H](O)[C@@H]1O | 72*
Cc1cc2nc(/C=C/c3cccnc3)[nH]c2cc1C | -67
O=C1/C(=C\c2ccco2)SC(=S)N1Cc1ccccc1 | -41
CC(C)C12CN3CC(C(C)C)(CN(C1)C3c1ccc3c(c1)OCO3)C2=O (stereo not given) | 80*
O=C(Nc1ccc(CN2CCOCC2)cc1)c1ccc(F)cc1 | -54
O=C(c1cccc(N2C(=O)C3C4C=CC(C4)C3C2=O)c1)N1CCCc2ccccc21 (stereo not given) | -42
COCC(=O)Nc1ccc2c(c1)OC[C@@H](C)N(C(=O)c1ccccn1)C[C@@H](C)[C@@H](OC)CN(C)C2=O | -49
COc1cc(-c2nnn(CC#N)n2)ccc1OCc1ccccc1 | 212*
COCCCNC(=S)Nc1cc(C)c(C)cc1C | -75
COc1cccc2c1C(=O)c1c(O)c3c(c(O)c1C2=O)C[C@@](O)(C(C)=O)C[C@@H]3O[C@H]1C[C@H](N)[C@H](O)[C@H](C)O1 | -51
COc1ccc(S(=O)(=O)N2c3ccc(F)cc3CCC2C)cc1 (stereo not given) | 120*
CN(C[C@H]1N[C@@H](CO)[C@@H]1c1ccc(C2=CCCC2)cc1)C(=O)c1ccc(F)cc1 | -79
CCOC(=O)c1oc2ccc(S(=O)(=O)N3CCC(C)CC3)cc2c1C | -43
C=C1C(=O)O[C@H]2[C@@H]1CC/C(CO)=C\CC[C@@]1(C)O[C@@H]21 | 61*
NCc1cccc(-n2cccn2)c1 | -54
S=c1[nH]nc(-c2ccco2)n1/N=C/C(Cl)=C/c1ccccc1 | 65*
Cc1ccc(C(=O)Nc2nc(=O)n(C(=O)CC(C)C)s2)cc1 | -48
CC1C(=O)C(C)(C)C(=O)OC1c1ccccc1 (stereo not given) | -49
COc1cccc(C(=O)CSc2nnc(CNS(=O)(=O)c3ccc(C)cc3)n2C)c1 | -89
O=C(COc1cccnc1[N+](=O)[O-])NCCc1ccc(Cl)cc1 | -49
COC(=O)c1cc(Cl)c(NS(=O)(=O)c2ccccc2)cc1OC | -48
O=C1C2C3C=CC(C4CC34)C2C(=O)N1/N=C/c1c[nH]c2ccccc12 (stereo not given) | -106
CCN(CC)C(=O)c1sc(NC(=O)c2ccncc2)c(C(=O)OC)c1C | -52
COc1ccc(-c2ccc(/C=N/NC(=O)Cc3nnc(N)s3)o2)cc1Cl | -57

Screening data (PubChem)
